# Hits are enriched below; roughly 1.9% of the tested compounds scored in any of these assays.
# Scp-1 inhibitor = Scp-1 phosphatase inhibitors, primary screen, biochemical, colorimetric, uHTS. Carboxy-terminal domain RNA polymerase II polypeptide A small phosphatase 1 (Homo …. Recombinant Scp1, phosphopeptide, malachite green phosphate absorbance. inhibition, % at 20 µM. actives 0.88% (n = 340,000). AID 493091, 2011;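 active means inhibition above about 50% at 20 µM, limit read from the data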;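 further: plate controls were DMSO wells with enzyme for no effect and wells lacking enzyme for full effect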
# Target sequence (Q9GZU7 76-261 limits assumed): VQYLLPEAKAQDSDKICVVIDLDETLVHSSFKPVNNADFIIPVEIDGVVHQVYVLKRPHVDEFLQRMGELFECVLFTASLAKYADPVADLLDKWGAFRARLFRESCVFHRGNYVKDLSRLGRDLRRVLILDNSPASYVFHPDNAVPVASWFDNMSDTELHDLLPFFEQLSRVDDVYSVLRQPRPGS
#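 Assay system: SCP-1 catalytic fragment, aa 76-261 | Buffer or medium: Tris acetate buffer pH 5.5 with MgCl2 and Tween-20 | Compound: One concentration, 20 µM, with 1.0% DMSO | Also added: Phospho 17-mer peptide substrate | Signal: Absorbance at 630 nm | Incubation: 45 min enzyme reaction at room temperature | Measure: % inhibition of SCP-1 phosphate liberation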
# STEP block = STEP phosphatase inhibitors, primary screen, biochemical, fluorescence intensity, uHTS | recombinant STEP, OMFP fluorogenic substrate | Tyrosine-protein phosphatase non-receptor type 5 (Homo sapiens), P54829 | actives 0.25% (n = 360,000) | AID 588621, 2011 | inhibition, % at 20 µM;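 active means inhibition at 20 µM, scaled per plate between control wells, above about 37%, limit read from the data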;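 further: 0% = DMSO with enzyme and substrate and 100% = substrate only without enzyme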
#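 System: isolated STEP enzyme; schedule: 20 min enzyme reaction at room temperature, protected from light; medium: Bis-Tris buffer pH 6.0, 2.5 mM DTT, 0.005% Tween 20; signal: fluorescence, 480/540 nm; dosing: single compound dose of 20 µM, 1% DMSO final; also added: OMFP substrate, 25 µM final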
# FAS TE block = FAS thioesterase domain inhibitors, primary screen, biochemical, fluorescence intensity, uHTS; Fatty acid synthase (Homo sapiens), P49327; recombinant FAS-TE, OMFH fluorogenic substrate, fluorescence endpoint; inhibition, % at 15 µM; actives 0.67% (n = 360,000); AID 602261, 2012;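 active means compounds whose normalised, plate-corrected inhibition of enzyme fluorescence in the single-dose primary screen is 50% or more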;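 further: 0% = DMSO with enzyme and 100% = substrate without enzyme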
# LMPTP inh = LMPTP phosphatase inhibitors, primary screen, biochemical, fluorescence intensity, uHTS; Low molecular weight phosphotyrosine protein phosphatase (Homo sapiens), P24666; recombinant LMPTP-A, OMFP fluorogenic substrate; inhibition, % at 20 µM; actives 0.22% (n = 360,000); AID 651560, 2012;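 active means compounds that cut the enzyme signal by at least half of the control window in the single-dose screen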;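 further: plate controls were DMSO wells with enzyme plus substrate for no effect and substrate without enzyme for full effect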
# Target sequence (P24666 whole entry, looked up): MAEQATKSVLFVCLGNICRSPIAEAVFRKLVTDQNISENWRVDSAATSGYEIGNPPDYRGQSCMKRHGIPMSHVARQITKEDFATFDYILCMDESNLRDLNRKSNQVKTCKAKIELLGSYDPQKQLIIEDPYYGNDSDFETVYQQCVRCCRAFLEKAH
#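 Test system: LMPTP-A phosphatase enzyme. Amount: LMPTP-A at 0.625 nM final in the reaction. Reagent: OMFP substrate, 400 µM final. Times: 50 min at room temperature. Signal: endpoint fluorescence intensity from OMFP dephosphorylation. Read-out basis: % inhibition. Benchmarks: no-enzyme and uninhibited controls.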
# SUMO1 PPI mod = modulators of SUMO1 protein-protein interactions, primary screen, biochemical, uHTS. Small ubiquitin-related modifier 1 (Homo sapiens), P63165. SUMO1 binding to a labelled peptide, TR-FRET, 1 h. inhibition, % at 20 µM. actives 0.33% (n = 360,000). AID 602429, 2012; in the data active means inhibition above about 37%
# Target sequence (P63165 whole entry, looked up): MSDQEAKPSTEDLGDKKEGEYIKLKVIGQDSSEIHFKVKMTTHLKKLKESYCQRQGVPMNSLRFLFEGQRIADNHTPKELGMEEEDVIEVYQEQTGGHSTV
# Starred values were filed as active, the others as inactive; nt = no result given.
SMILES,Scp-1 inhibitor,STEP block,FAS TE block,LMPTP inh,SUMO1 PPI mod
CC1(C)CC(N2CCN(Cc3ccccc3)CC2)=CC(=[N+]2CCCCC2)C1,106.4*,1.2,-4.3,1.7,0.5
CCOC(=O)CN1C(=O)N[C@@H](c2cccs2)C(C(C)=O)=C1C,-8.6,-3.2,-14.5,-0.1,0.6
CC1(c2ccc(OC(F)F)cc2)NC(=O)N(CC(=O)N2CCN(C(=O)c3ccco3)CC2)C1=O (configuration not stated),-5.5,-1.2,-7.4,-0.4,-1.0
CS(=O)(=O)N1CCC(Oc2ccccc2C(=O)NC2CCOC2)CC1 (configuration not stated),2.2,-1.3,-3.7,-0.4,-0.8
COc1cccc(-c2nc(NC3CCCC3)c3ccccc3n2)c1O,-4.0,0.4,30.7,10.3,8.7
S=C(NCCCN1CCOCC1)NCCCN1CCOCC1,-2.4,93.6*,-10.3,-7.2,-1.6
CCOC(=O)c1sc2nc3c(SCCC(=O)O)cc(C(=O)c4cc(OC)ccc4O)cn3c(=O)c2c1C,26.7,96.4*,-4.7,91.7*,83.8*
O=C(Cc1ccccc1)c1c[nH]c(C(=O)NCCCN2CCOCC2)c1,-0.4,-0.1,-1.8,-1.2,1.6
Cc1cc2[nH]c3c(c[n+](C)c4ccccc34)c2cc1C,35.6,5.4,-4.0,73.2*,-4.5
COc1cc(C(=O)Nc2ccc(S(=O)(=O)N3CCOCC3)cc2)c([N+](=O)[O-])cc1OC,-6.7,6.7,-1.2,0.8,-17.0
COc1cc([N+](=O)[O-])ccc1NC(=O)COC(=O)c1ccc(NC(N)=O)cc1,-5.4,2.5,1.5,19.2,44.9*
CCc1nc2c(OCCOc3ccc(F)cc3)cccn2c1N(C)C(=O)c1ccc(OC)cc1,nt,-1.5,-1.5,-0.2,2.3
Cc1nnc(C)c2c(C)n(-c3ccc4ncccc4c3)c(C)c12,0.6,3.4,-1.7,53.7*,-0.7
O=C1CSC(c2cn(-c3ccccc3)nc2-c2cc3ccccc3oc2=O)N1Cc1ccccc1 (configuration not stated),-18.1,6.3,37.9,3.4,55.1*
O=C(N/N=C\C=C\c1ccc([N+](=O)[O-])o1)c1cccs1,57.4*,12.3,2.1,5.9,8.7
N#C/C(=C\c1ccc(C(=O)O)cc1)c1nc2sc3c(c2c(=O)[nH]1)CCCC3,75.7*,-6.4,1.4,26.6,31.2
CC(C)C[C@@]12C(=O)N(c3cccc(F)c3)C(=O)N1[C@H](c1ccc(F)cc1)[C@@H]1C(=O)N(C3CCCCC3)C(=O)[C@@H]12,-11.6,-2.7,82.5*,0.5,1.7
CC(=O)N(c1nnc(-c2cccc(C)c2)s1)C1CCCC1,0.3,-1.9,13.2,0.1,-0.2
O=C(COC(=O)c1cnccn1)c1cccc([N+](=O)[O-])c1,-4.3,0.6,-0.8,-0.9,-12.8
CC1(OC(=O)c2cccs2)C(=O)C=C2C=C3CCCN3C=C2C1=O (configuration not stated),54.9*,8.9,-8.4,11.3,23.3
c1ccc(-c2nc(NCCCN3CCOCC3)c3ccccc3n2)cc1,0.3,-1.2,-7.4,51.0*,3.1
COc1cc(C2C(C#N)=C(N)Oc3cc(C)oc(=O)c32)cc2c1OCO2 (configuration not stated),3.4,-1.3,-2.2,1.4,46.4*
O=[N+]([O-])c1ccc(O)c(/C=N/NC(=S)Nc2ccc(Cl)cc2Cl)c1,4.0,-1.2,41.5,2.5,7.5
Cc1cccc(C)c1NC(=O)C(c1cc2ccccc2o1)N1CCN(C)CC1 (configuration not stated),nt,nt,nt,-2.9,-1.9
O=C(O)CNC(=O)/C(=C/c1cccc([N+](=O)[O-])c1)NC(=O)c1ccco1,-3.7,-8.6,-10.7,-1.6,-10.9
SMILES,Scp-1 inhibitor,STEP block,FAS TE block,LMPTP inh,SUMO1 PPI mod
C/C=C/COC(=O)c1[nH]c2c(c1C)C(=O)CC(c1ccc(N(C)C)cc1)C2 (configuration not stated),-0.4,-1.2,-3.4,4.2,4.0
COc1cccc2sc(Nc3nc(-c4cc5ccccc5oc4=O)cs3)nc12,10.6,3.6,3.1,12.0,61.2*
CC(C)(C)OC(=O)[C@H](Cc1ccccc1)NC(=O)c1ncn2c1c(=O)[nH]c1ccc(Br)cc12,nt,1.5,-13.4,73.0*,-27.7
COc1cc2c(cc1OC)/C(=C/C(=O)c1ccc(OC)c([N+](=O)[O-])c1)NCC2,-5.7,2.6,5.1,1.6,42.4*
O=C(CSc1nc2nn(-c3ccccc3)c(=O)c-2c2n1CCCCC2)c1ccc(O)c(O)c1,48.6,2.8,20.1,67.8*,2.6
Cc1cc(O)c(C=O)c2c1C(=O)Oc1c(CO)c(O)c3c(c1O2)C(O)OC3=O (configuration not stated),77.2*,46.2*,-0.3,56.8*,103.3*
CC1C(=O)OC2C1CCC1(C)C3(C)C(=O)C=CC213 (configuration not stated),nt,-1.3,-3.1,0.7,4.4
CCCC(=O)N1CCC1(C)C(=O)Nc1ccc2scnc2c1 (configuration not stated),nt,-0.9,-7.9,-1.4,2.6
COc1ccc(NC(=O)CN2C(=O)/C(=C3\SC(=S)N(CCC(=O)O)C3=O)c3ccccc32)cc1,96.6*,20.2,-0.9,85.6*,0.9
CS(=O)(=O)N1CCC(Oc2ccccc2C(=O)NC(C2CC2)C2CC2)CC1,-0.3,-2.2,-5.9,-1.5,40.2*
CC1=C(C(=O)N2CCOCC2)CC(CC(=O)NC2CCCCC2)C(=O)N1Cc1ccccc1 (configuration not stated),nt,3.3,-9.8,-1.5,-1.9
Clc1cccc(-c2ccc(C3Nc4cccc5cccc(c45)N3)o2)c1,10.6,0.3,21.6,53.2*,15.1
COc1ccc(-c2nnn(CC(=O)N3CCOCC3)n2)cc1,-3.8,6.7,-4.1,-1.5,2.8
Cc1cccc(C)c1NC(=O)C(CCc1ccccc1)N1CCC(c2ccccc2)CC1 (configuration not stated),nt,nt,nt,5.1,-1.9
Cc1nc(N)nc(N)c1-c1ccc(Cl)c(Cl)c1,-4.7,1.7,-2.2,56.7*,-2.6
O=C(O)CNS(=O)(=O)c1ccc2c3c(cccc13)C(=O)N2,42.4,34.1,-5.6,7.4,0.2
O=C1C=CC(=O)c2c(O)c(N3CCN(CCOCCO)CC3)c(Br)c(O)c21,70.2*,86.1*,4.6,77.0*,109.4*
